From ChEMBL document CHEMBL1177827, “Discovery of novel 1H-imidazol-2-yl-pyrimidine-4,6-diamines as potential antimalarials” (Bioorg Med Chem Lett, 2010)
Converted amounts (≈) assume the structure as drawn. One block for each compound: values may come before it.

How the values were obtained:
[1] = tested on: Plasmodium falciparum; test: Antimalarial activity Plasmodium falciparum 3D7; assay type: functional, organism-based
How it was run: (§1)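 P. falciparum-infected human red blood cell proliferation assay, with SYBR Green staining as the read-out of parasite growth. EC50 is the mean of two experiments. Each plate carries mefloquine, sulfadoxine and artemisinin as internal standards.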

[2] = Metabolic stability in mouse microsomes assessed as extraction ratio; assay type: ADME, Microsome
[3] = Thermodynamic solubility at pH 6.8; assay type: physicochemical; conditions: buffer
How it was run: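 Thermodynamic solubility measured at pH 6.8, reported in […].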

[4] = Metabolic stability in rat microsomes assessed as extraction ratio; assay type: ADME, Microsome
[5] = Metabolic stability in human microsomes assessed as extraction ratio; assay type: ADME, Microsome
[6] = tested on: Plasmodium falciparum; test: Antimalarial activity Plasmodium falciparum C188; assay type: functional, organism-based; how it was run: as §1
[7] = tested on: Plasmodium falciparum; test: Antimalarial activity Plasmodium falciparum TM91C235; assay type: functional, organism-based; how it was run: as §1
[8] = tested on: Plasmodium falciparum; test: Antimalarial activity Plasmodium falciparum NF54; assay type: functional, organism-based; how it was run: as §1
[9] = tested on: Plasmodium falciparum; test: Antimalarial activity Plasmodium falciparum D6; assay type: functional, organism-based; how it was run: as §1
[10] = tested on: Plasmodium falciparum; test: Antimalarial activity Plasmodium falciparum W2; assay type: functional, organism-based; how it was run: as §1
[11] = tested on: Plasmodium falciparum; test: Antimalarial activity Plasmodium falciparum 7G8; assay type: functional, organism-based; how it was run: as §1
[12] = tested on: Plasmodium falciparum; test: Antimalarial activity Plasmodium falciparum FCR3; assay type: functional, organism-based; conditions: FCR-3/Gambia; how it was run: as §1
[13] = tested on: Plasmodium falciparum; test: Antimalarial activity Plasmodium falciparum K1; assay type: functional, organism-based; how it was run: as §1
[14] = tested on: Plasmodium falciparum; test: Antimalarial activity Plasmodium falciparum CAMP R; assay type: functional, organism-based; conditions: CampR; how it was run: as §1
[15] = tested on: Plasmodium falciparum; test: Antimalarial activity Plasmodium falciparum 3BAG; assay type: functional, organism-based; how it was run: as §1
[16] = tested on: Plasmodium falciparum; test: Antimalarial activity Plasmodium falciparum D10; assay type: functional, organism-based; how it was run: as §1
[17] = tested on: Plasmodium falciparum; test: Antimalarial activity Plasmodium falciparum Dd2; assay type: functional, organism-based; how it was run: as §1
[18] = tested on: Plasmodium falciparum; test: Antimalarial activity Plasmodium falciparum HB3; assay type: functional, organism-based; how it was run: as §1
[19] = Cmax in mouse; assay type: ADME, organism-based; conditions: in vivo
[20] = tested on: Plasmodium falciparum; test: Antimalarial activity Plasmodium falciparum FcB1; assay type: functional, organism-based; conditions: FcB1/Columbia; how it was run: as §1
[21] = Half life in mouse; assay type: ADME, organism-based; conditions: in vivo
[22] = Oral bioavailability in mouse; assay type: ADME, organism-based; conditions: in vivo
[23] = AUC (0 to infinity) in mouse; assay type: ADME, organism-based; set-up: time infinity; conditions: plasma

Compound: Cc1nc(Nc2ccc(OC(F)(F)F)cc2)cc(Nc2nccn2-c2cccc(C(=O)NCCN3CCCC3)c2)n1
- EC50 [1]: 168 nM

Compound: O=C(NCCc1c[nH]cn1)c1cccc(-n2ccnc2Nc2cc(Nc3ccc(OC(F)(F)F)cc3)ncn2)c1
- EC50 [1]: 1780 nM

Compound: CCN(CC)CCNC(=O)c1cccc(-n2ccnc2Nc2cc(Nc3ccc(OC(F)(F)F)cc3)nc(C)n2)c1
- hepatic extraction ratio [2]: < 0.17
- solubility thermodynamic [3]: 80 µg/mL (≈ 141 µM)
- hepatic extraction ratio [4]: 0.367
- hepatic extraction ratio [5]: < 0.31
- EC50 [1]: 46 nM

Compound: OC(c1cc(C(F)(F)F)nc2c(C(F)(F)F)cccc12)C1CCCCN1 (stereo not given) [MEFLOQUINE]
- EC50 [1]: 20 nM

Compound: Cc1nc(Nc2ccc(OC(F)(F)F)cc2)cc(Nc2nccn2-c2cccc(C(=O)N3CCN(CCO)CC3)c2)n1
- EC50 [1]: 768 nM

Compound: Cc1nc(Nc2ccc(OC(F)(F)F)cc2)cc(Nc2nccn2-c2cccc(C(=O)NCCc3c[nH]cn3)c2)n1
- EC50 [1]: 822 nM

Compound: CCN1CCCC1CNC(=O)c1cccc(-n2ccnc2Nc2cc(Nc3ccc(OC(F)(F)F)cc3)nc(C)n2)c1 (stereo not given)
- hepatic extraction ratio [2]: < 0.17
- solubility thermodynamic [3]: 89 µg/mL (≈ 153 µM)
- hepatic extraction ratio [4]: 0.275
- EC50 [1]: 60 nM

Compound: C[C@@H]1CC[C@H]2[C@@H](C)C(=O)O[C@@H]3O[C@@]4(C)CC[C@@H]1[C@]32OO4 [ARTEMISININ]
- EC50 [1]: 10 nM

Compound: FC(F)(F)Oc1ccc(Nc2cc(Nc3nccn3-c3cccc(C(F)(F)F)c3)nc(Oc3ccccc3)n2)cc1
- EC50 [1]: 116 nM

Compound: Cc1nc(Nc2ccc(OC(F)(F)F)cc2)cc(Nc2nccn2-c2cccc(C(=O)NCCCN3CCN(C)CC3)c2)n1
- EC50 [1]: 239 nM

Compound: Cc1nc(Nc2ccc(OC(F)(F)F)cc2)cc(Nc2nccn2-c2cccc(C(=O)NCCCN3CCOCC3)c2)n1
- EC50 [1]: 67 nM

Compound: Cc1nc(Nc2ccc(OC(F)(F)F)cc2)cc(Nc2nccn2-c2cccc(C(=O)NCCCN3CCCC3)c2)n1
- EC50 [1]: 224 nM

Compound: FC(F)(F)Oc1ccc(Nc2nc(Nc3nccn3-c3cccc(C(F)(F)F)c3)c3ccccc3n2)cc1
- EC50 [1]: 564 nM

Compound: CC(C)Oc1nc(Nc2ccc(OC(F)(F)F)cc2)cc(Nc2nccn2-c2cccc(C(F)(F)F)c2)n1
- EC50 [1]: 60 nM

Compound: FC(F)(F)Oc1ccc(Nc2cc(Nc3nccn3-c3cccc(C(F)(F)F)c3)nc(-c3ccccc3)n2)cc1
- EC50 [1]: 74 nM

Compound: COc1ncnc(NS(=O)(=O)c2ccc(N)cc2)c1OC [SULFADOXINE]
- EC50 [1]: 30 nM

Compound: Cc1nc(Nc2ccc(OC(F)(F)F)cc2)cc(Nc2nccn2-c2cccc(C(=O)NCCN3CCOCC3)c2)n1
- hepatic extraction ratio [2]: < 0.17
- solubility thermodynamic [3]: 90 µg/mL (≈ 154 µM)
- hepatic extraction ratio [4]: 0.243
- hepatic extraction ratio [5]: < 0.42
- EC50 [1]: 69 nM

Compound: CN(c1cc(Nc2ccc(OC(F)(F)F)cc2)ncn1)c1nccn1-c1cccc(C(F)(F)F)c1
- EC50 [1]: 3830 nM

Compound: FC(F)(F)Oc1ccc(Oc2cc(Nc3nccn3-c3cccc(C(F)(F)F)c3)ncn2)cc1
- EC50 [1]: 4240 nM

Compound: O=C(NCCN1CCOCC1)c1cccc(-n2ccnc2Nc2cc(Nc3ccc(OC(F)(F)F)cc3)ncn2)c1
- EC50 [1]: 249 nM

Other lines, results leading:

- EC50 [1]: 190 nM
Compound: COc1nc(Nc2ccc(OC(F)(F)F)cc2)cc(Nc2nccn2-c2cccc(C(F)(F)F)c2)n1

- EC50 [1]: 91 nM
Compound: CN1CCN(CCNc2cc(-n3ccnc3Nc3cc(Nc4ccc(OC(F)(F)F)cc4)ncn3)cc(C(F)(F)F)c2)CC1

- EC50 [1]: 53 nM
Compound: FC(F)(F)Oc1ccc(Nc2cc(Nc3nccn3-c3cccc(C(F)(F)F)c3)nc(NCCN3CCOCC3)n2)cc1

- EC50 [1]: 291 nM
Compound: CS(=O)(=O)c1nc(Nc2ccc(OC(F)(F)F)cc2)cc(Nc2nccn2-c2cccc(C(F)(F)F)c2)n1

- EC50 [1]: 113 nM
Compound: FC(F)(F)Oc1ccc(Nc2cc(Nc3nccn3-c3cccc(C(F)(F)F)c3)nc(N3CCOCC3)n2)cc1

- EC50 [1]: 4680 nM
Compound: Cc1c(Nc2ccc(OC(F)(F)F)cc2)ncnc1Nc1nccn1-c1cccc(C(F)(F)F)c1

- EC50 [1]: 268 nM
Compound: FC(F)(F)Oc1ccc(Nc2ccnc(Nc3nccn3-c3cccc(C(F)(F)F)c3)n2)cc1

- EC50 [1]: 65 nM
Compound: CN1CCN(c2cc(-n3ccnc3Nc3cc(Nc4ccc(OC(F)(F)F)cc4)ncn3)cc(C(F)(F)F)c2)CC1

- EC50 [1]: 532 nM
Compound: FC(F)(F)Oc1ccc(Nc2cc(Nc3nccn3-c3cc(N4CCOCC4)cc(C(F)(F)F)c3)ncn2)cc1

- EC50 [1]: 88 nM
Compound: FC(F)(F)Oc1ccc(Nc2cc(Nc3nccn3-c3cc(N4CCC(N5CCOCC5)CC4)cc(C(F)(F)F)c3)ncn2)cc1

- EC50 [1]: 114 nM
Compound: Cc1nc(Nc2ccc(OC(F)(F)F)cc2)cc(Nc2nccn2-c2cccc(C(F)(F)F)c2)n1

- EC50 [1]: 223 nM
Compound: FC(F)(F)Oc1ccc(Nc2cc(Nc3nccn3-c3cc(Br)cc(C(F)(F)F)c3)ncn2)cc1

- EC50 [1]: 436 nM
Compound: FC(F)(F)Oc1ccc(Nc2cc(Nc3nccn3-c3cccc(C(F)(F)F)c3)ncn2)cc1

- EC50 [1]: 107 nM
Compound: CSc1nc(Nc2ccc(OC(F)(F)F)cc2)cc(Nc2nccn2-c2cccc(C(F)(F)F)c2)n1

- EC50 [1]: 1330 nM
Compound: FC(F)(F)Oc1ccc(Nc2ncnc(Nc3nccn3-c3cccc(C(F)(F)F)c3)n2)cc1

- hepatic extraction ratio [2]: < 0.17
- EC50 [6]: 140 nM
- EC50 [7]: 58 nM
- EC50 [8]: 33 nM
- EC50 [9]: 50 nM
- EC50 [10]: 120 nM
- solubility thermodynamic [3]: 40 µg/mL (≈ 69.1 µM)
- EC50 [11]: 95 nM
- EC50 [12]: 139 nM
- EC50 [13]: 88 nM
- EC50 [14]: 50 nM
- EC50 [15]: 60 nM
- hepatic extraction ratio [4]: 0.264
- EC50 [16]: 15 nM
- EC50 [17]: 71 nM
- EC50 [18]: 46 nM
- hepatic extraction ratio [5]: < 0.28
- Cmax [19]: 946 nM
- EC50 [20]: 50 nM
- half-life [21]: 720 min
- bioavailability [22]: 30%
- EC50 [1]: 34 nM
- AUC(0-inf) [23]: 14.2 µM·h
Compound: CN1CCN(c2nc(Nc3ccc(OC(F)(F)F)cc3)cc(Nc3nccn3-c3cccc(C(F)(F)F)c3)n2)CC1

- EC50 [1]: 5440 nM
Compound: Oc1nc(Nc2ccc(OC(F)(F)F)cc2)cc(Nc2nccn2-c2cccc(C(F)(F)F)c2)n1

- solubility thermodynamic [3]: 110 µg/mL (≈ 166 µM)
- hepatic extraction ratio [5]: 0.316
- EC50 [1]: 90 nM
Compound: CN1CCN(C2CCN(c3cc(-n4ccnc4Nc4cc(Nc5ccc(OC(F)(F)F)cc5)ncn4)cc(C(F)(F)F)c3)CC2)CC1

- EC50 [1]: 49 nM
Compound: Nc1nc(Nc2ccc(OC(F)(F)F)cc2)cc(Nc2nccn2-c2cccc(C(F)(F)F)c2)n1

- EC50 [1]: 54 nM
Compound: CNc1nc(Nc2ccc(OC(F)(F)F)cc2)cc(Nc2nccn2-c2cccc(C(F)(F)F)c2)n1

- EC50 [1]: 432 nM
Compound: FC(F)(F)Oc1ccc(Nc2nccc(Nc3nccn3-c3cccc(C(F)(F)F)c3)n2)cc1

- EC50 [1]: 353 nM
Compound: FC(F)(F)Oc1ccc(Nc2cc(Nc3nccn3-c3cccc(C(F)(F)F)c3)nc(C(F)(F)F)n2)cc1

- EC50 [1]: 175 nM
Compound: OCCN1CCN(c2cc(-n3ccnc3Nc3cc(Nc4ccc(OC(F)(F)F)cc4)ncn3)cc(C(F)(F)F)c2)CC1

- EC50 [1]: 92 nM
Compound: FC(F)(F)Oc1ccc(Nc2cc(Nc3nccn3-c3cc(N4CCC(N5CCCC5)CC4)cc(C(F)(F)F)c3)ncn2)cc1

- EC50 [1]: 87 nM
Compound: FC(F)(F)Oc1ccc(Nc2cc(Nc3nccn3-c3cc(NCCN4CCOCC4)cc(C(F)(F)F)c3)ncn2)cc1
